Test results reported in ChEMBL document CHEMBL1139434, “Highly potent 1-aminocyclohexane-1-carboxylic acid substituted V2 agonists of arginine vasopressin” (J Med Chem, 2004).
Where a SMILES comes first, the peptide text is derived from it. [ ]: non-standard residue; d: D form. The star is where a group is joined. Cyclohexylacetyl(1-SH) = O=C(CC1(S)CCCCC1)*; Ac6c = NC1(C(=O)O)CCCCC1

Tests used:
Rattus norvegicus [1] = species: Rattus norvegicus; assay: Compound was evaluated for in vitro uterotonic activity in the absence of magnesium ions in female wistar rats; type: functional; details: for Kb: read-out: pA2 (converted)
Procedure, shortened: (§1)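 Uterus from Wistar females estrogenized 48 h beforehand, tested in vitro in the absence of magnesium ions. Synthetic oxytocin was the standard. Dose–response curves built from single additions, or cumulatively without washing between increasing doses. Values are means of three to five separate experiments.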

Rattus norvegicus [2] = species: Rattus norvegicus; assay: Compound was evaluated for antidiuretic activity with t1/2 of 200 min in male rats by modified Burn test; type: functional, Urine
Rattus norvegicus [3] = species: Rattus norvegicus; assay: (§2) Compound was evaluated for vasopressor activity in phenoxybenzamine-treated male rats; type: functional, organism-based; details: read-out: pA2 (converted)
Procedure, shortened: (§3)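 Pressor response measured in phenoxybenzamine-treated male Wistar rats, with synthetic arginine vasopressin as standard. Dose–response curves built from single administrations, or cumulatively without washing between increasing doses. Values are means of three to five separate experiments.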

Rattus norvegicus [4] = species: Rattus norvegicus; assay: Compound was evaluated for antidiuretic activity with t1/2 of 60 in male rats by modified Burn test; type: functional, Urine
Rattus norvegicus [5] = species: Rattus norvegicus; assay: as §2; type: functional; procedure, shortened: as §3
Rattus norvegicus [6] = species: Rattus norvegicus; assay: Compound was evaluated for in vitro uterotonic activity in the absence of magnesium ions in female wistar rats; range is 1.5-5.1; type: functional; procedure, shortened: as §1
Rattus norvegicus [7] = species: Rattus norvegicus; assay: Compound was evaluated for antidiuretic activity with t1/2 of 60 min in male rats by modified Burn test; range is 800-50000; type: functional, Urine
Rattus norvegicus [8] = species: Rattus norvegicus; assay: Compound was evaluated for antidiuretic activity with t1/2 of 60 min in male rats by modified Burn test; range is 750-900; type: functional, Urine
Rattus norvegicus [9] = species: Rattus norvegicus; assay: Compound was evaluated for antidiuretic activity with t1/2 of 60 min in male rats by modified Burn test; range is 114-257; type: functional, Urine
Rattus norvegicus [10] = species: Rattus norvegicus; assay: Compound was evaluated for antidiuretic activity with t1/2 of 60 min in male rats by modified Burn test; range is 1300-1745; type: functional, Urine
Rattus norvegicus [11] = species: Rattus norvegicus; assay: Compound was evaluated for in vitro uterotonic activity in the absence of magnesium ions in female wistar rats; range is 27-63; type: functional; procedure, shortened: as §1
Rattus norvegicus [12] = species: Rattus norvegicus; assay: Compound was evaluated for vasopressor activity in phenoxybenzamine-treated male rats; range is 346-370; type: functional; procedure, shortened: as §3

CC(C)[C@H](NC(=O)[C@H](Cc1ccccc1)NC(=O)C1(NC(=O)CCS)CCCCC1)C(=O)N[C@@H](CC(N)=O)C(=O)N[C@@H](CS)C(=O)N1CCC[C@H]1C(=O)N[C@H](CCCN=C(N)N)C(=O)NCC(N)=O
Kb (Rattus norvegicus [1]): 0.0155 µM | Activity (Rattus norvegicus [2]): ~50000 IU/mg | Kb (Rattus norvegicus [3]): 0.724 µM | Activity (Rattus norvegicus [4]): ~4500 IU/mg

NC(=O)CC[C@H](NC(=O)C1(NC(=O)[C@H](Cc2ccc(O)cc2)NC(=O)[C@@H](N)CS)CCCCC1)C(=O)N[C@@H](CC(N)=O)C(=O)N[C@@H](CS)C(=O)N1CCC[C@H]1C(=O)N[C@H](CCCN=C(N)N)C(=O)NCC(N)=O
Activity (Rattus norvegicus [1]): 0 IU/mg | Activity (Rattus norvegicus [5]): 0 IU/mg | Activity (Rattus norvegicus [2]): ~1.4 IU/mg | Activity (Rattus norvegicus [4]): ~0.1 IU/mg

NC(=O)CC[C@H](NC(=O)[C@H](Cc1ccccc1)NC(=O)C1(NC(=O)CCS)CCCCC1)C(=O)N[C@@H](CC(N)=O)C(=O)N[C@@H](CS)C(=O)N1CCC[C@H]1C(=O)N[C@H](CCCN=C(N)N)C(=O)NCC(N)=O
Activity (Rattus norvegicus [1]): 0.31 IU/mg | Kb (Rattus norvegicus [1]): 0.316 µM | Activity (Rattus norvegicus [2]): ~50000 IU/mg | Activity (Rattus norvegicus [4]): ~4500 IU/mg

NC(=O)CC[C@H](NC(=O)C1(NC(=O)[C@H](Cc2ccc(O)cc2)NC(=O)CCS)CCCCC1)C(=O)N[C@@H](CC(N)=O)C(=O)N[C@@H](CS)C(=O)N1CCC[C@H]1C(=O)N[C@H](CCCN=C(N)N)C(=O)NCC(N)=O
Activity (Rattus norvegicus [1]): 0 IU/mg | Activity (Rattus norvegicus [5]): 0 IU/mg | Activity (Rattus norvegicus [4]): <4 IU/mg

NC(=O)CC[C@H](NC(=O)[C@H](Cc1ccccc1)NC(=O)[C@H](Cc1ccc(O)cc1)NC(=O)CCS)C(=O)N[C@@H](CC(N)=O)C(=O)N[C@@H](CS)C(=O)N1CCC[C@H]1C(=O)N[C@H](CCCN=C(N)N)C(=O)NCC(N)=O
Activity (Rattus norvegicus [6]): <5.1 IU/mg | Activity (Rattus norvegicus [7]): <50000 IU/mg

NC(=O)CC[C@H](NC(=O)C1(NC(=O)[C@H](Cc2ccc(O)cc2)NC(=O)CCS)CCCCC1)C(=O)N[C@@H](CC(N)=O)C(=O)N[C@@H](CS)C(=O)N1CCC[C@H]1C(=O)N[C@@H](CCCN=C(N)N)C(=O)NCC(N)=O
Activity (Rattus norvegicus [1]): <0.04 IU/mg | Activity (Rattus norvegicus [5]): 0.34 IU/mg | Activity (Rattus norvegicus [2]): ~25 IU/mg | Activity (Rattus norvegicus [4]): ~0.8 IU/mg

NC(=O)CC[C@H](NC(=O)[C@H](Cc1ccccc1)NC(=O)C1(NC(=O)[C@@H](N)CS)CCCCC1)C(=O)N[C@@H](CC(N)=O)C(=O)N[C@@H](CS)C(=O)N1CCC[C@H]1C(=O)N[C@@H](CCCN=C(N)N)C(=O)NCC(N)=O
Activity (Rattus norvegicus [8]): <900 IU/mg | Kb (Rattus norvegicus [1]): ~2.51 µM | Activity (Rattus norvegicus [5]): 56.6 IU/mg | Activity (Rattus norvegicus [2]): ~9300 IU/mg

NC(=O)CC[C@H](NC(=O)C1(NC(=O)[C@H](Cc2ccc(O)cc2)NC(=O)[C@@H](N)CS)CCCCC1)C(=O)N[C@@H](CC(N)=O)C(=O)N[C@@H](CS)C(=O)N1CCC[C@H]1C(=O)N[C@@H](CCCN=C(N)N)C(=O)NCC(N)=O
Activity (Rattus norvegicus [1]): 0 IU/mg | Activity (Rattus norvegicus [5]): 0.24 IU/mg | Activity (Rattus norvegicus [2]): ~1.4 IU/mg | Activity (Rattus norvegicus [4]): ~0.1 IU/mg

NC(=O)CC[C@H](NC(=O)[C@H](Cc1ccccc1)NC(=O)C1(NC(=O)CCS)CCCCC1)C(=O)N[C@@H](CC(N)=O)C(=O)N[C@@H](CS)C(=O)N1CCC[C@H]1C(=O)N[C@@H](CCCN=C(N)N)C(=O)NCC(N)=O
Activity (Rattus norvegicus [1]): 0.71 IU/mg | Kb (Rattus norvegicus [1]): 0.794 µM | Activity (Rattus norvegicus [5]): 17.2 IU/mg | Activity (Rattus norvegicus [2]): ~50000 IU/mg | Activity (Rattus norvegicus [4]): ~4500 IU/mg

NC(=O)CC[C@H](NC(=O)[C@H](Cc1ccccc1)NC(=O)C1(NC(=O)[C@@H](N)CS)CCCCC1)C(=O)N[C@@H](CC(N)=O)C(=O)N[C@@H](CS)C(=O)N1CCC[C@H]1C(=O)N[C@H](CCCN=C(N)N)C(=O)NCC(N)=O
Activity (Rattus norvegicus [8]): <900 IU/mg | Kb (Rattus norvegicus [1]): ~2 µM | Activity (Rattus norvegicus [2]): ~9300 IU/mg | Kb (Rattus norvegicus [3]): ~1.58 µM

NC(=O)CC[C@H](NC(=O)[C@H](Cc1ccccc1)NC(=O)C1(NC(=O)CC2(S)CCCCC2)CCCCC1)C(=O)N[C@@H](CC(N)=O)C(=O)N[C@@H](CS)C(=O)N1CCC[C@H]1C(=O)N[C@H](CCCN=C(N)N)C(=O)NCC(N)=O
Kb (Rattus norvegicus [1]): 0.0479 µM | Kb (Rattus norvegicus [3]): 0.234 µM | Activity (Rattus norvegicus [4]): <4 IU/mg

NC(=O)CC[C@H](NC(=O)[C@H](Cc1ccccc1)NC(=O)[C@H](Cc1ccc(O)cc1)NC(=O)[C@@H](N)CS)C(=O)N[C@@H](CC(N)=O)C(=O)N[C@@H](CS)C(=O)N1CCC[C@H]1C(=O)N[C@H](CCCN=C(N)N)C(=O)NCC(N)=O
Activity (Rattus norvegicus [1]): 0.4 IU/mg | Activity (Rattus norvegicus [5]): 4.1 IU/mg | Activity (Rattus norvegicus [9]): <257 IU/mg

CC(C)[C@H](NC(=O)C1(NC(=O)[C@H](Cc2ccc(O)cc2)NC(=O)CCS)CCCCC1)C(=O)N[C@@H](CC(N)=O)C(=O)N[C@@H](CS)C(=O)N1CCC[C@H]1C(=O)N[C@H](CCCN=C(N)N)C(=O)NCC(N)=O
Activity (Rattus norvegicus [1]): 0 IU/mg | Activity (Rattus norvegicus [5]): 0 IU/mg | Activity (Rattus norvegicus [2]): 4500 IU/mg | Activity (Rattus norvegicus [4]): 450 IU/mg

NC(=O)CC[C@H](NC(=O)[C@H](Cc1ccccc1)NC(=O)C1(NC(=O)CC2(S)CCCCC2)CCCCC1)C(=O)N[C@@H](CC(N)=O)C(=O)N[C@@H](CS)C(=O)N1CCC[C@H]1C(=O)N[C@@H](CCCN=C(N)N)C(=O)NCC(N)=O
Kb (Rattus norvegicus [1]): 0.0468 µM | Activity (Rattus norvegicus [2]): ~1.4 IU/mg | Kb (Rattus norvegicus [3]): 0.055 µM | Activity (Rattus norvegicus [4]): ~0.1 IU/mg

NC(=O)CC[C@H](NC(=O)[C@H](Cc1ccccc1)NC(=O)[C@H](Cc1ccc(O)cc1)NC(=O)CCS)C(=O)N[C@@H](CC(N)=O)C(=O)N[C@@H](CS)C(=O)N1CCC[C@H]1C(=O)N[C@@H](CCCN=C(N)N)C(=O)NCC(N)=O
Activity (Rattus norvegicus [10]): <1745 IU/mg | Activity (Rattus norvegicus [11]): <63 IU/mg | Activity (Rattus norvegicus [12]): <370 IU/mg

CC(C)[C@H](NC(=O)[C@H](Cc1ccccc1)NC(=O)[C@H](Cc1ccc(O)cc1)NC(=O)[C@@H](N)CS)C(=O)N[C@@H](CC(N)=O)C(=O)N[C@@H](CS)C(=O)N1CCC[C@H]1C(=O)N[C@@H](CCCN=C(N)N)C(=O)NCC(N)=O (H-CYFVNCPRG-NH2)
Activity (Rattus norvegicus [5]): 32 IU/mg | Activity (Rattus norvegicus [4]): 738 IU/mg

CC(C)[C@H](NC(=O)C1(NC(=O)[C@H](Cc2ccc(O)cc2)NC(=O)[C@@H](N)CS)CCCCC1)C(=O)N[C@@H](CC(N)=O)C(=O)N[C@@H](CS)C(=O)N1CCC[C@H]1C(=O)N[C@@H](CCCN=C(N)N)C(=O)NCC(N)=O (H-CY[Ac6c]VNCPRG-NH2)
Activity (Rattus norvegicus [1]): 0 IU/mg | Activity (Rattus norvegicus [5]): 0 IU/mg | Activity (Rattus norvegicus [4]): <0.4 IU/mg

CC(C)[C@H](NC(=O)[C@H](Cc1ccccc1)NC(=O)C1(NC(=O)[C@@H](N)CS)CCCCC1)C(=O)N[C@@H](CC(N)=O)C(=O)N[C@@H](CS)C(=O)N1CCC[C@H]1C(=O)N[C@@H](CCCN=C(N)N)C(=O)NCC(N)=O (H-C[Ac6c]FVNCPRG-NH2)
Kb (Rattus norvegicus [1]): 0.126 µM | Activity (Rattus norvegicus [5]): 0.9 IU/mg | Activity (Rattus norvegicus [2]): ~23000 IU/mg | Activity (Rattus norvegicus [4]): ~2300 IU/mg

NC(=O)CC[C@H](NC(=O)[C@H](Cc1ccccc1)NC(=O)[C@H](Cc1ccc(O)cc1)NC(=O)CC1(S)CCCCC1)C(=O)N[C@@H](CC(N)=O)C(=O)N[C@@H](CS)C(=O)N1CCC[C@H]1C(=O)N[C@@H](CCCN=C(N)N)C(=O)NCC(N)=O ({Cyclohexylacetyl(1-SH)}-YFQNCPRG-NH2)
Kb (Rattus norvegicus [3]): 0.00447 µM | Activity (Rattus norvegicus [4]): 0.03 IU/mg

CC(C)[C@H](NC(=O)C1(NC(=O)[C@H](Cc2ccc(O)cc2)NC(=O)CC2(S)CCCCC2)CCCCC1)C(=O)N[C@@H](CC(N)=O)C(=O)N[C@@H](CS)C(=O)N1CCC[C@H]1C(=O)N[C@@H](CCCN=C(N)N)C(=O)NCC(N)=O ({Cyclohexylacetyl(1-SH)}-Y[Ac6c]VNCPRG-NH2)
Kb (Rattus norvegicus [1]): ≥ 1 µM | Activity (Rattus norvegicus [5]): 0 IU/mg | Activity (Rattus norvegicus [4]): <4 IU/mg

N=C(N)NCCC[C@H](NC(=O)[C@@H]1CCCN1C(=O)[C@@H]1CSSC[C@H](N)C(=O)N[C@@H](Cc2ccc(O)cc2)C(=O)N[C@@H](Cc2ccccc2)C(=O)N[C@@H](CCC(N)=O)C(=O)N[C@@H](CC(N)=O)C(=O)N1)C(=O)NCC(N)=O [VASOPRESSIN]
Activity (Rattus norvegicus [1]): 17 IU/mg | Activity (Rattus norvegicus [5]): 412 IU/mg | Activity (Rattus norvegicus [4]): 465 IU/mg
